Assay results reported in ChEMBL document CHEMBL2434915, “2-(2-Hydrazinyl)thiazole derivatives: design, synthesis and in vitro antimycobacterial studies” (Eur J Med Chem, 2013).
Values after ≈ are worked out from the molar mass of the structure shown.

Legend:
[1] = tested on: Mycobacterium tuberculosis; experiment: Antimycobacterial activity against Mycobacterium tuberculosis H37Rv after 5 days by broth microdilution method; type: functional; settings: 120 h
Summary of the method: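 Twofold DMSO dilutions (final 100 to 0.19, units as printed unclear) in Middlebrook 7H9 with 0.2% glycerol, 0.05% Tween 80 and 10% ADC; inoculum 3-7 x 10⁵ CFU/ml; 37°C for 5 days. Resazurin/Tween 80 then added, 24 h more at 37°C; A575/A610 read. MIC = lowest concentration giving 80% inhibition versus medium-only (100%) and drug-free culture (0%) controls; isoniazid reference.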

A549 = experiment: Cytotoxicity against human A549 cells after 48 hrs by MTT assay; type: cell-based
Summary of the method: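 A549 human lung carcinoma type II epithelial cells kept in RPMI-1640 with 5% FBS, penicillin/streptomycin and 2 mM L-glutamine at 37 °C, 5% CO2. Seeded at 3 × 10³ cells/well and left overnight. Exposed to compounds at various concentrations for 48 h. After a PBS wash, MTT (5 mg/ml) was added for 4 h at 37 °C. Formazan dissolved in DMSO, read at 540 nm. IC50 from survival plots; mean ±SE, n=5.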

Row | SMILES | MIC [1] [µM] | IC50 (A549) [µg/mL]
1 | CCOC(=O)c1sc(N/N=C/c2cccc(O)c2)nc1C | > 200 | –
2 | CCOC(=O)c1sc(N/N=C/c2ccc([N+](=O)[O-])cc2)nc1C | 200 (≈ 66.9 µg/mL) | –
3 | CC(=O)c1sc(N/N=C/c2ccc(Cl)cc2Cl)nc1C | > 200 | –
4 | COc1cc(/C=N/Nc2nc(C)c(C(C)=O)s2)cc(OC)c1OC | > 200 | –
5 | CC(=O)c1sc(N/N=C/c2cccc3c2OCO3)nc1C | > 200 | –
6 | CCOC(=O)c1sc(N/N=C/c2ccco2)nc1C | 200 (≈ 55.9 µg/mL) | –
7 | CCOC(=O)c1sc(N/N=C(\C)c2cccs2)nc1C | 100 (≈ 30.9 µg/mL) | –
8 | CCOC(=O)c1sc(N/N=C/c2c[nH]c3ccccc23)nc1C | 200 (≈ 65.7 µg/mL) | –
9 | CCOC(=O)c1sc(N/N=C(\C)c2ccccn2)nc1C | 12.5 (≈ 3.8 µg/mL) | 140 (≈ 460 µM)
10 | CCOC(=O)c1sc(N/N=C(\C)c2cccnc2)nc1C | > 200 | –
11 | CCOC(=O)c1sc(N/N=C(\C)c2ccncc2)nc1C | 200 (≈ 60.9 µg/mL) | –
12 | CC(=O)c1sc(N/N=C/c2ccco2)nc1C | 200 (≈ 49.9 µg/mL) | –
13 | CC(=O)c1sc(N/N=C(\C)c2cccs2)nc1C | 200 (≈ 55.9 µg/mL) | –
14 | CC(=O)c1sc(N/N=C/c2c[nH]c3ccccc23)nc1C | > 200 | –
15 | CC(=O)c1sc(N/N=C(\C)c2ccccn2)nc1C | 100 (≈ 27.4 µg/mL) | 50 (≈ 182 µM)
16 | CCOC(=O)Cc1csc(N/N=C(\C)c2ccccn2)n1 | 200 (≈ 60.9 µg/mL) | 200 (≈ 657 µM)
17 | CCOC(=O)Cc1csc(N/N=C(\C)c2cccnc2)n1 | 200 (≈ 60.9 µg/mL) | –
18 | CCOC(=O)c1sc(N/N=C/c2ccccc2)nc1C | > 200 | –
19 | CCOC(=O)c1sc(N/N=C(\C)c2ccccc2)nc1C | > 200 | 150 (≈ 494 µM)

Row | SMILES | MIC [1] [µM] | IC50 (A549) [µg/mL]
20 | CCOC(=O)c1sc(N/N=C(\C)c2ccc(F)cc2)nc1C | 200 (≈ 64.3 µg/mL) | –
21 | CCOC(=O)c1sc(N/N=C/c2ccccc2Cl)nc1C | > 200 | –
22 | CCOC(=O)c1sc(N/N=C(\C)c2cccc(Cl)c2)nc1C | > 200 | –
23 | CCOC(=O)c1sc(N/N=C/c2ccc(Cl)cc2)nc1C | > 200 | –
24 | CCOC(=O)c1sc(N/N=C/c2ccc(Cl)cc2Cl)nc1C | > 200 | –
25 | CCOC(=O)c1sc(N/N=C/c2cccc(Br)c2)nc1C | > 200 | –
26 | CCOC(=O)c1sc(N/N=C/c2ccccc2O)nc1C | 25 (≈ 7.63 µg/mL) | –
27 | CCOC(=O)c1sc(N/N=C/c2ccc(O)cc2)nc1C | > 200 | –
28 | CCOC(=O)c1sc(N/N=C/c2ccc(OC)cc2)nc1C | > 200 | –
29 | CCOC(=O)c1sc(N/N=C/c2ccc(O)c(OC)c2)nc1C | > 200 | –
30 | CCOC(=O)c1sc(N/N=C/c2ccc(O)c(OCC)c2)nc1C | > 200 | –
31 | CCOC(=O)c1sc(N/N=C/c2ccc(OC)c(O)c2)nc1C | > 200 | –
32 | CCOC(=O)c1sc(N/N=C/c2ccc(OC)c(OC)c2)nc1C | > 200 | –
33 | CCOC(=O)c1sc(N/N=C/c2ccc3c(c2)OCO3)nc1C | > 200 | –
34 | CCOC(=O)c1sc(N/N=C/c2cc(OC)c(OC)c(OC)c2)nc1C | > 200 | –
35 | CCOC(=O)c1sc(N/N=C/c2ccc(C)cc2)nc1C | > 200 | –
36 | CCOC(=O)c1sc(N/N=C/c2ccc(N(C)C)cc2)nc1C | 200 (≈ 66.5 µg/mL) | –
37 | CCOC(=O)c1sc(N/N=C/c2ccccc2[N+](=O)[O-])nc1C | > 200 | –
38 | NNC(=O)c1ccncc1 [ISONIAZID] | 0.45 (≈ 0.0617 µg/mL) | –
